Data reported in ChEMBL document CHEMBL2407083, “Design and synthesis of novel 4-(4-oxo-2-arylthiazolidin-3-yl)benzenesulfonamides as selective inhibitors of carbonic anhydrase IX over I and II with potential anticancer activity” (Eur J Med Chem, 2013).
In brackets after ≈: the same amount, converted by molar mass. Activity calls are given as the source filed them. The calls are words filed in the database; no cut-off is given here.

Columns and labels:
DU-145 = test: Cytotoxicity against human DU145 cells after 48 hrs by MTT assay; settings: DU-145, 48 h
COLO 205 [1] = test: Cytotoxicity against human COLO205 cells after 48 hrs by MTT assay; settings: COLO 205, 48 h
MDA-MB-231 = test: Cytotoxicity against human MDA-MB-231 cells after 48 hrs by MTT assay; settings: MDA-MB-231, 48 h
Carbonic anhydrase 9 = Carbonic anhydrase 9 (Homo sapiens, UniProt Q16790); test: Inhibition of carbonic anhydrase 9 (unknown origin) preincubated for 15 mins by stopped flow CO2 hydration assay
Mus musculus [2] = test: Toxicity in Swiss albino mouse DLA-induced solid tumor model assessed as increase in body weight at 50 mg/kg, po administered on days 3rd, 5th, 7th, 10th, 12th, and 14th of tumor inoculation measured on day 30 (reference value: 13.79%); format: organism-based; design: dose 50 mg/kg, route oral; settings: in vivo
Mus musculus [3] = test: Antitumor activity in Swiss albino mouse DLA-induced solid tumor model assessed as reduction in tumor volume at 50 mg/kg, po administered on days 3rd, 5th, 7th, 10th, 12th, and 14th of tumor inoculation measured on day 30; format: functional; design: scale not given: the % may be the effect or the level left
Summary of the method: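 Male Swiss albino mice (6-8 weeks, 29 ± 2 g) received DLA cells, 1 × 10⁶/mouse, subcutaneously into the right hind limb. Dosing by mouth in 0.25% CMC suspension. A vernier caliper gave tumor diameter every third day from day 3, and V = 4/3πr₁²×r₂. Percent inhibition is against vehicle control on day 30. Six mice per group.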

COLO 205 [4] = test: Induction of apoptosis in human COLO205 cells assessed as chromatin condensation at IC50 after 48 hrs using acridine orange and ethidium bromide staining by fluorescence microscopic analysis; format: functional, cell-based
Summary of the method: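 COLO-205 cells seeded at 10⁵ cells/ml, grown 24 h, then treated for 48 h. Cells collected by trypsinization, centrifuged at 129 g for 5 min, and washed with PBS. Stained with a 1:1 acridine orange/ethidium bromide mix and examined by fluorescence microscopy against control cells.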

COLO 205 [5] = test: Induction of apoptosis in human COLO205 cells assessed as DNA fragmentation at IC50 after 48 hrs using Hoechst 33258 staining by fluorescence microscopic analysis; format: functional, cell-based
Summary of the method: (§1)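 COLO-205 cells plated at 10⁵ cells/ml and grown to 70-80% confluency, then treated for 48 h. Fixed in 4% formaldehyde for 30 min at RT and stained with Hoechst 33258 for 15 min at RT. After three PBS washes, examined by inverted fluorescence microscopy (ex 340-380 nm, em 465 nm) against untreated control cells.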

COLO 205 [6] = test: Induction of apoptosis in human COLO205 cells assessed as nuclear condensation at IC50 after 48 hrs using Hoechst 33258 staining by fluorescence microscopic analysis; format: functional, cell-based; summary of the method: as §1

NS(=O)(=O)c1ccc(N2C(=O)CSC2c2cccc(Br)c2)cc1 (stereo not given)
IC50 (DU-145): 30.1 mg/L (≈ 72.9 µM)
IC50 (COLO 205 [1]): 16.9 mg/L (≈ 40.9 µM)
IC50 (MDA-MB-231): 12.4 mg/L (≈ 30 µM)
Ki (Carbonic anhydrase 9): 0.0194 µM

NS(=O)(=O)c1ccc(N2C(=O)CSC2c2ccccc2Br)cc1 (stereo not given)
IC50 (DU-145): 35 mg/L (≈ 84.7 µM)
IC50 (COLO 205 [1]): 27.5 mg/L (≈ 66.5 µM)
IC50 (MDA-MB-231): 20.6 mg/L (≈ 49.9 µM)
Ki (Carbonic anhydrase 9): 0.0092 µM

NS(=O)(=O)c1ccc(N2C(=O)CSC2c2ccc(Cl)cc2)cc1 (stereo not given)
IC50 (DU-145): 29.3 mg/L (≈ 79.4 µM)
IC50 (COLO 205 [1]): 15.4 mg/L (≈ 41.7 µM)
IC50 (MDA-MB-231): 7.16 mg/L (≈ 19.4 µM)
Ki (Carbonic anhydrase 9): 0.0047 µM

NS(=O)(=O)c1ccc(N2C(=O)CSC2c2ccccc2Cl)cc1 (stereo not given)
IC50 (DU-145): 33.3 mg/L (≈ 90.2 µM)
IC50 (COLO 205 [1]): 19.5 mg/L (≈ 52.9 µM)
IC50 (MDA-MB-231): 13.6 mg/L (≈ 36.8 µM)
Ki (Carbonic anhydrase 9): 0.0077 µM

NS(=O)(=O)c1ccc(N2C(=O)CSC2c2cccc(F)c2)cc1 (stereo not given)
IC50 (DU-145): 39.1 mg/L (≈ 111 µM)
IC50 (COLO 205 [1]): 29.8 mg/L (≈ 84.7 µM)
IC50 (MDA-MB-231): 21.4 mg/L (≈ 60.6 µM)
Ki (Carbonic anhydrase 9): 0.0531 µM

NS(=O)(=O)c1ccc(N2C(=O)CSC2c2ccccc2)cc1 (stereo not given)
IC50 (DU-145): 39.2 mg/L (≈ 117 µM)
IC50 (COLO 205 [1]): 30.6 mg/L (≈ 91.5 µM)
IC50 (MDA-MB-231): 23.9 mg/L (≈ 71.4 µM)
Ki (Carbonic anhydrase 9): 0.0212 µM

NS(=O)(=O)c1ccc(N2C(=O)CSC2c2ccc(Br)cc2)cc1 (stereo not given)
IC50 (DU-145): 35.1 mg/L (≈ 84.9 µM)
IC50 (COLO 205 [1]): 23.1 mg/L (≈ 55.8 µM)
IC50 (MDA-MB-231): 17.5 mg/L (≈ 42.3 µM)
Ki (Carbonic anhydrase 9): 0.0135 µM

NS(=O)(=O)c1ccc(N2C(=O)CSC2c2ccc(F)cc2)cc1 (stereo not given)
IC50 (DU-145): 37.1 mg/L (≈ 105 µM)
IC50 (COLO 205 [1]): 31.4 mg/L (≈ 89 µM)
IC50 (MDA-MB-231): 22.7 mg/L (≈ 64.4 µM)
Ki (Carbonic anhydrase 9): 0.0374 µM

NS(=O)(=O)c1ccc(N2C(=O)CSC2c2ccccc2F)cc1 (stereo not given)
IC50 (DU-145): 38.6 mg/L (≈ 110 µM)
IC50 (COLO 205 [1]): 34.7 mg/L (≈ 98.4 µM)
IC50 (MDA-MB-231): 25.9 mg/L (≈ 73.4 µM)
Ki (Carbonic anhydrase 9): 0.0444 µM

NS(=O)(=O)c1ccc(N2C(=O)CSC2c2cccc(Cl)c2)cc1 (stereo not given)
Activity (Mus musculus [2]): 4.09%
Activity (Mus musculus [3]): 64.83%
Activity (COLO 205 [4]): Active
Activity (COLO 205 [5]): Active
IC50 (DU-145): 23.9 mg/L (≈ 64.9 µM)
Activity (COLO 205 [6]): Active
IC50 (COLO 205 [1]): 5.03 mg/L (≈ 13.6 µM)
IC50 (MDA-MB-231): 5.81 mg/L (≈ 15.8 µM)
Ki (Carbonic anhydrase 9): 0.0022 µM
